Here are results for eight molecules from ChEMBL document CHEMBL1123532, “Conformationally defined adrenergic agents. 3. Modifications to the carbocyclic ring of 5,6-dihydroxy-1-(2-imidazolinyl)tetralin: improved separation of alpha 1 and alpha 2 adrenergic activities” (J Med Chem, 1986).

Molecules are shown by their SMILES. Where “and” joins values, the source holds several entries; their conditions need not be identical. Equal entries are not always repeated. Calls of active or inactive are those of the source. The calls are words filed in the database; no cut-off is given here.

Test [1] concerns the target T1, Adrenergic receptor alpha-2 (Homo sapiens) (UniProt P08913+P18825+P18089). In words: Compound was evaluated for alpha-2 adrenergic receptor activity in the phenoxybenzamine (PBZ) - pretreated dog saphenous vein, effective dose of norepinephrine (NE). Format: tissue-based. As to conditions: Canis lupus familiaris, target entry is the homologue from another species. In outline:
(§1)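 Beagle lateral saphenous vein rings (3-4 mm, either sex) in bicarbonate buffer with cocaine, hydrocortisone and propranolol, gassed with 95% O2/5% CO2 at 37 °C, pH 7.45, under 2 g. After maximal NE (1 × 10^-4 M) contraction and 60 min wash, exposed to phenoxybenzamine 1 × 10^-7 M for 30 min, then washed 60 min. Control cumulative NE curve, washout, then test-compound curve in the same tissue. Molar ED50 from isometric contraction.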

Test [2] in a line: Compound was evaluated for the percent of maximum response of the tissue to NE. Format: functional.
Test [3] concerns the target T2, Adrenergic receptor alpha-1 (Homo sapiens) (UniProt P35348+P25100+P35368). Kind of test: Compound was evaluated for alpha-1 adrenergic receptor activity in isolated rabbit aortic tissue, effective dose (CPD). As to conditions: Oryctolagus cuniculus; target entry is the homologue from another species. In outline: (§2)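 Helical aortic strip in 10-mL bath of Krebs buffer, pH 7.4, under 2 g initial tension and equilibrated 1 h with four washes. Cumulative norepinephrine curve run from 1 × 10^-8 to 1 × 10^-3 M, each response allowed to plateau. After washout, tension reset to 2 g and a cumulative test-compound curve run in the same tissue. Isometric contraction recorded; molar ED50 taken for each.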

For test [4], the target named is T1, Adrenergic receptor alpha-2 (Homo sapiens). Kind of test: Compound was evaluated for alpha-2 adrenergic receptor activity in the phenoxybenzamine (PBZ) - pretreated dog saphenous vein, effective dose (CPD). As to conditions: Canis lupus familiaris, target entry is the homologue from another species. Format: tissue-based. An outline of the steps:
as §1

The target in test [5] is T2, Adrenergic receptor alpha-1 (Homo sapiens). Kind of test: Compound was evaluated for alpha-1 adrenergic receptor activity in isolated rabbit aortic tissue, effective dose of norepinephrine (NE). As to conditions: Oryctolagus cuniculus; target entry is the homologue from another species. In outline:
as §2

Test [6] has the same target. In words: Compound was evaluated for alpha-1 adrenergic activity in isolated rabbit aortic tissue, effective dose (CPD). As to conditions: Oryctolagus cuniculus; Aorta; target entry is the homologue from another species. Format: tissue-based. In outline: as §2
A short description of test [7]: Compound was evaluated for the percent of maximum response of the tissue to NE; IA=Inactive. Format: functional.
The target of test [8] is T1, Adrenergic receptor alpha-2 (Homo sapiens). In words: Compound was evaluated for alpha-2 adrenergic receptor activity in the phenoxybenzamine (PBZ) - pretreated dog saphenous vein, effective dose (CPD); Inactive. Format: tissue-based. As to conditions: Canis lupus familiaris, target entry is the homologue from another species. An outline of the steps:
as §1

Test [9] shares this target. Kind of test: Compound was evaluated for alpha-2 adrenergic receptor activity in the phenoxybenzamine (PBZ) - pretreated dog saphenous vein, effective dose (CPD); inactive. Format: tissue-based. As to conditions: Canis lupus familiaris, target entry is the homologue from another species.
In test [10] the target is T2, Adrenergic receptor alpha-1 (Homo sapiens). Kind of test: Compound was evaluated for alpha-1 adrenergic receptor activity in isolated rabbit aortic tissue, effective dose (CPD); IA=Inactive. As to conditions: Oryctolagus cuniculus; target entry is the homologue from another species. An outline of the steps:
(§3)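 Helical aortic strip in Krebs buffer (pH 7.4) at 2 g initial tension, equilibrated 1 h with four washes; isometric contraction recorded. Cumulative norepinephrine curve (1 × 10^-8 to 1 × 10^-3 M), each step to plateau; washes every 10-15 min for 60-90 min, tension reset to 2 g, then cumulative test-compound curve in the same tissue. Molar ED50 values; index (ED50 NE/ED50 CPD) computed per experiment.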

For test [11] the target is unchanged. Kind of test: Compound was evaluated for alpha-1 adrenergic activity in isolated rabbit aortic tissue, effective dose of norepinephrine (NE). Format: tissue-based. As to conditions: Oryctolagus cuniculus; Aorta; target entry is the homologue from another species. In outline: as §3

As to `C[C@]1(C2=NCCN2)CCCc2c1ccc(O)c2O`, the ED50 in test [1] is 0.924 µM; in [3] it was 16.6 µM; in [4] it was 6.1 µM; in [5], 0.041 µM. For the same molecule, the Emax in [2] was 69 and 76.
On to `Oc1ccc2c(c1O)CCCC2C1=NCCN1` (stereo unspecified), for which the ED50 in test [1] was found to be 0.72 µM; in test [3], 0.017 µM; in [4], 0.005 µM; in [5] it was 0.14 µM. In addition, the Emax in test [2] is 114 and 102.
As to `Oc1ccc2c(c1O)OCC[C@@H]2C1=NCCN1`, the ED50 in test [1] came to 0.72 µM; in [3], 0.035 µM; in [4], 0.035 µM; in [5], 0.067 µM. The Emax in test [2] is 118 and 107.
`C[C@@H]1CCc2c(ccc(O)c2O)[C@H]1C1=NCCN1`: the ED50 in test [1] worked out at 0.56 µM; in test [6] it was 4.39 µM; in test [4] it was 4.5 µM; in test [5], 0.048 µM.
For the molecule `Oc1ccc2c(c1O)SCC[C@@H]2C1=NCCN1`, the ED50 in test [1] turned out to be 0.526 µM; in [3], 0.02 µM; in test [4], 0.019 µM; in [5] it was 0.219 µM. Further, the Emax in test [2] is 129 and 105.
For `CC1(C)CC[C@H](C2=NCCN2)c2ccc(O)c(O)c21`, the results for the ED50 in [1], in test [3] and in [5] were 1.24 µM, 0.284 µM and 0.125 µM, respectively. In [2], this molecule yielded an Emax of 100. Besides, the Emax entry in test [7] is “inactive”. The ED50 result in test [8] is “inactive”.
As to `CCC1(CC)CC[C@H](C2=NCCN2)c2ccc(O)c(O)c21`, the ED50 in test [1] amounted to 0.603 µM; in [3], 47 µM; in test [5] it was 0.098 µM. In test [2], this molecule came in with an Emax of 44. Also, the Emax result in [7] is “inactive”. Further, the ED50 entry in test [9] was “inactive”.
Consider `Oc1ccc2c(c1O)CC[C@@H](c1ccccc1)[C@@H]2C1=NCCN1`, for which the ED50 came to 0.519 µM in test [1] and 0.073 µM in [11]. Moreover, the ED50 entry in test [10] and in test [4] was “inactive” throughout. The Emax entry in [7] is “inactive”.
